These results are taken from ChEMBL document CHEMBL3525897, “Metabolism and quantification of [(18)F]DPA-714, a new TSPO positron emission tomography radioligand” (Drug Metab Dispos, 2013).

Data set [1] in a line: Retention time in baboon plasma treated with [18F]DPA-714 by radio-HPLC analysis. The data set is classed as ADME, cell-free. To be noted: papio anubis. In a few lines: (§1)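 Isoflurane-anaesthetized baboons, 6 PET experiments. Arterial femoral plasma sampled 0-120 min and centrifuged at 4°C, then deproteinated with acetonitrile; pellet radioactivity counted and treated as metabolite. Supernatant run on radio-HPLC (C18 preparative, 0.1% TFA water/acetonitrile 20-80% over 10 min, 5 mL/min). Counts decay-corrected to injection. Parent fraction as % total; data fitted to two exponentials; mean ± sd.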

Data set [2] in a line: Retention time of the compound by LC-MS analysis. The data set is classed as physicochemical. The procedure, abridged: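 Separation of DPA-714 and its metabolites by LC-MS on reverse-phase Atlantis C18 column (2.1x150 mm) with electrospray ionization.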
A further data set relates to Liver microsome. The experiment in a line: Drug level in Sprague-Dawley rat liver microsomes treated with DPA-714 after 15 to 60 mins by LC-MS/MS analysis. A general note: Liver microsomes are a subcellular fraction often used to study metabolism.
Data set [3] in a line: Drug metabolism in baboon urine assessed as compound remaining measured at 180 mins by radio-HPLC analysis. The data set is classed as ADME, tissue-based. To be noted: papio anubis, read-out: Stability. The procedure, abridged:
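Baboon urine collected by catheter at 180 min after injection. 1 mL injected directly onto the plasma radio-HPLC system (C18, 0.1% TFA water/acetonitrile gradient).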

Data set [4] can be described thus: Ratio of drug level in brain to plasma in Sprague-Dawley rat at 32.1 +/- 2.8 MBq, iv measured at 120 mins by radio-HPLC analysis. In kind it is ADME, organism-based. To be noted: brain and plasma, 32.1 MBq, read-out: BPR. The procedure, abridged:
(§2)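 Male Sprague-Dawley rats (250-300 g) given 32.1 ± 2.8 MBq [18F]DPA-714 by tail vein and decapitated 120 min later. Brain sonicated twice in acetonitrile on ice, extracts pooled and concentrated. Plasma acetonitrile-deproteinated. Parent and radiometabolites separated by radio-HPLC (C18, 0.1% TFA water/acetonitrile gradient 20-80% B). Expressed as %ID/g. Thighbone cortex and marrow also counted. Mean ± sd of 2 experiments, 2 rats each.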

Another data set concerns Plasma. Description: Metabolic stability of the compound in Sprague-Dawley rat plasma at 20 kBq/ml at 37 degC by radio-HPLC analysis. The data set is classed as ADME, cell-free. In a few lines: (§3)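 Plasma spiked with 20 kBq/mL [18F]DPA-714, triplicate. Extracted with acetonitrile at time zero, or after incubation at 37°C (190 min for baboon plasma). Parent peak area measured by radio-HPLC.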

A further data set relates to Brain. Description: Metabolic stability of the compound in Sprague-Dawley rat brain homogenate at 37 kBq at 37 degC by radio-HPLC analysis. In kind it is ADME, tissue-based. In a few lines:
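Rat brain sonicated in 0.1 M potassium phosphate, pH 7.4, at 4°C and spiked with 37 kBq [18F]DPA-714. Aliquots extracted with acetonitrile at time zero and after 180 min at 37°C. Analysed by radio-HPLC.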

Data set [5] can be described thus: Biodistribution in baboon lung at 276 +/- 60 MBq, iv up to 90 mins by PET analysis. The data set is classed as ADME, organism-based. The note with it: papio anubis, in vivo, 1.5 h. The procedure, abridged:
(§4)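 Whole-body PET (HR+) in male Papio anubis baboons after i.v. 276 ± 60 MBq (4.8 ± 2.1 nmol) [18F]DPA-714. 2D transmission scans for attenuation correction. 3D emission scans of 1 to 4 min per bed step, acquired up to 90 min post-injection. Uptake reported as SUVmax.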

The nature of data set [6]: Biodistribution in baboon spleen at 276 +/- 60 MBq, iv up to 90 mins by PET analysis. To be noted: papio anubis, in vivo, 1.5 h. The data set is classed as ADME, organism-based. The procedure, abridged:
as §4

A short description of data set [7]: Biodistribution in baboon parotid gland at 276 +/- 60 MBq, iv up to 90 mins by PET analysis. In kind it is ADME, organism-based. To be noted: papio anubis, in vivo, 1.5 h. The procedure, abridged:
as §4

A short description of data set [8]: Biodistribution in baboon liver at 276 +/- 60 MBq, iv up to 90 mins by PET analysis. In kind it is ADME, organism-based. To be noted: papio anubis, in vivo, 1.5 h. The procedure, abridged:
as §4

The nature of data set [9]: Biodistribution in baboon gallbladder at 276 +/- 60 MBq, iv measured at 42 mins by PET analysis. The note with it: papio anubis, in vivo, 0.7 h. The data set is classed as ADME, organism-based, Gall bladder. In a few lines:
as §4

Data set [10] can be described thus: Biodistribution in baboon kidney at 276 +/- 60 MBq, iv measured at 10 mins by PET analysis. To be noted: papio anubis, in vivo. The data set is classed as ADME, organism-based. In a few lines:
as §4

The nature of data set [11]: Metabolic stability of the compound in baboon plasma assessed as compound remaining by SPE method. The data set is classed as ADME, cell-free. To be noted: papio anubis. In a few lines:
(§5)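 Baboon arterial plasma, five samples per animal, n=3. 200 μL diluted to 400 μL with 4% HCl and loaded on HLB SPE cartridge. Washed with water, then 35/65 acetonitrile/water; parent eluted with acetonitrile. All fractions and cartridge counted. Parent given as % of eluted radioactivity or of initial sample. Compared with radio-HPLC; mono-exponential fit.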

The nature of data set [12]: Biodistribution in Sprague-Dawley rat bone marrow at 32.1 +/- 2.8 MBq, iv measured at 120 mins by radio-HPLC analysis. The data set is classed as ADME, organism-based. The note with it: 32.1 MBq. In a few lines:
as §2

The nature of data set [13]: Biodistribution in baboon urinary bladder at 276 +/- 60 MBq, iv up to 90 mins by PET analysis. The data set is classed as ADME, organism-based. To be noted: papio anubis, in vivo, 1.5 h. The procedure, abridged:
as §4

The nature of data set [14]: Biodistribution in baboon kidney at 276 +/- 60 MBq, iv measured at 90 mins by PET analysis. In kind it is ADME, organism-based. To be noted: papio anubis, in vivo, 1.5 h. The procedure, abridged: as §4
A short description of data set [15]: Retention time in baboon plasma by radio-HPLC analysis. The data set is classed as ADME, cell-free. The note with it: papio anubis. In a few lines: as §1
Data set [16] is described as follows: Biodistribution in baboon vertebral bodies at 276 +/- 60 MBq, iv up to 90 mins by PET analysis. The data set is classed as ADME, organism-based. The note with it: papio anubis, in vivo, 1.5 h. The procedure, abridged: as §4
A short description of data set [17]: Biodistribution in Sprague-Dawley rat plasma at 32.1 +/- 2.8 MBq, iv measured at 120 mins by radio-HPLC analysis. In kind it is ADME, organism-based. The note with it: 32.1 MBq. The procedure, abridged: as §2
Data set [18] can be described thus: Drug metabolism in baboon assessed as compound remaining measured at 120 mins by radio-HPLC analysis. The data set is classed as ADME, organism-based. The note with it: papio anubis, in vivo; read-out: Stability. In a few lines: as §1
Data set [19] can be described thus: Biodistribution in Sprague-Dawley rat brain at 32.1 +/- 2.8 MBq, iv measured at 120 mins by radio-HPLC analysis. In kind it is ADME, organism-based. To be noted: 32.1 MBq. The procedure, abridged:
as §2

The nature of data set [20]: Half life in baboon by radio-HPLC analysis. The data set is classed as ADME, organism-based. To be noted: papio anubis, in vivo. In a few lines:
as §1

Data set [21] in a line: Biodistribution in Sprague-Dawley rat thighbone cortex at 32.1 +/- 2.8 MBq, iv measured at 120 mins by radio-HPLC analysis. In kind it is ADME, organism-based, Bone element. To be noted: 32.1 MBq. In a few lines:
as §2

A short description of data set [22]: Biodistribution in baboon heart at 276 +/- 60 MBq, iv up to 90 mins by PET analysis. The data set is classed as ADME, organism-based. The note with it: papio anubis, in vivo, 1.5 h. In a few lines: as §4
A short description of data set [23]: Drug metabolism in baboon assessed as compound remaining measured at 30 mins by radio-HPLC analysis. In kind it is ADME, organism-based. To be noted: papio anubis, in vivo; read-out: Stability. In a few lines: as §1
Data set [24] can be described thus: Half life in baboon by SPE method. The data set is classed as ADME, organism-based. To be noted: papio anubis, in vivo. In a few lines: as §5
Data set [25] can be described thus: Drug recovery in baboon by SPE method. In kind it is ADME, organism-based. The note with it: papio anubis, in vivo; read-out: Drug recovery. The procedure, abridged: as §5
A short description of data set [26]: Metabolic stability of the compound in baboon plasma at 20 kBq/ml at 37 degC by radio-HPLC analysis. The data set is classed as ADME, cell-free. The note with it: papio anubis. In a few lines: as §3
The nature of data set [27]: Chemical stability of the compound in saline. In kind it is physicochemical. The note with it: buffer.
Data set [28] can be described thus: Biodistribution in baboon duodenum at 276 +/- 60 MBq, iv by PET analysis. The data set is classed as ADME, organism-based. To be noted: papio anubis, in vivo. In a few lines:
as §4

Take `CCNC(=O)Cc1c(-c2ccc(OCC[18F])cc2)nn2c(C)cc(CO)nc12`: the Retention_time in data set [1] stood at 7.25 min.
The compound `CCN(CC)C(=O)Cc1c(-c2ccc(OCCF)cc2)nn2c(C)c(O)c(C)nc12` had a Retention_time in [2] of 16.43 min. The Drug metabolism result with Liver microsome is on record as “metabolite_detected”.
The matching figures for `CCN(CC)C(=O)Cc1c(-c2ccc(OCCF)cc2)nn2c(CO)cc(CO)nc12`: 14.28 min and “metabolite_detected”.
`CCNC(=O)Cc1c(-c2ccc(OCC[18F])cc2)nn2c(C)cc(C)nc12`: in data set [1], the Retention_time was found to be 8.583 min.
By half-life is commonly meant the time in which the quantity being followed falls by half. As for `CCN(CC)C(=O)Cc1c(-c2ccc(OCC[18F])cc2)nn2c(C)cc(C)nc12` [DPA-714 F-18], the remaining at 3 h in [3] is less than 2%. Also, the Kp at 2 h in data set [4] is 11. Also, the Stability with Plasma is 180 min; in the data set on Brain, 180 min; in data set [11], 95%; in data set [26], 190 min; in data set [27], “Stable”. Also, the SUVmax in data set [5] turned out to be 5.67; in data set [6] it was 7.57; in data set [7] it was 1.93; in data set [8], 6.28; in data set [9], 7.31; in [10], 12.7. The SUVmax in [13] is listed as 6.5; in [16], 1.99; in data set [22], 7.42. In addition, the tissue uptake at 2 h came out at 65% in [12], 15% in [17], 85% in [19] and 35% in [21]. In data set [14], the SUV was determined as 4.6. In addition, in data set [15], the Retention_time came out at 10.083 min. Also, the remaining at 2 h in data set [18] was 11%. For the same compound, the half-life in data set [20] stood at 19 min; in data set [24], 12 min. The remaining at 0.5 h in [23] worked out at 46%. In [25], the recovery was 94%. The Drug uptake result in data set [28] is listed as “Active”.
Consider `CCNC(=O)Cc1c(-c2ccc(OCCF)cc2)nn2c(C)cc(CO)nc12`, for which, in data set [2], the Retention_time is on record as 13.88 min. Further, the Drug metabolism result in the data set with Liver microsome was “metabolite_detected”.
